What was measured:
[1] = Non-competitive inhibition of Geobacillus toebii BK1 alpha-galactosidase after 90 mins by Lineweaver-Burke plot analysis
[2] = (§1) Inhibition of almond seed beta-glucosidase at 1 mM after 90 mins by spectrophotometric analysis; parameters: species or system Prunus dulcis
Procedure, shortened: (§2)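 Each enzyme was screened with inhibitor at a single concentration of 1 mM, and percent inhibition was recorded. Reported values are the average of three sets of assays.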

Prunus dulcis [3] = assay: as §1; procedure, shortened: as §2
[4] = (§3) Inhibition of almond seed beta-galactosidase at 1 mM after 90 mins by spectrophotometric analysis; parameters: species or system Prunus dulcis; procedure, shortened: as §2
Prunus dulcis [5] = assay: as §3; procedure, shortened: as §2
[6] = (§4) Inhibition of almond seed alpha-mannosidase at 1 mM after 90 mins by spectrophotometric analysis; parameters: species or system Prunus dulcis; procedure, shortened: as §2
Prunus dulcis [7] = assay: as §4; procedure, shortened: as §2
[8] = Inhibition of Geobacillus toebii BK1 alpha-galactosidase after 90 mins by spectrophotometric analysis
[9] = Competitive inhibition of yeast alpha-glucosidase after 90 mins by Lineweaver-Burke plot analysis; parameters: species or system Saccharomyces cerevisiae
[10] = Inhibition of yeast alpha-glucosidase after 90 mins by spectrophotometric analysis; parameters: species or system Saccharomyces cerevisiae
[11] = (§5) Inhibition of almond seed alpha-galactosidase at 1 mM after 90 mins by spectrophotometric analysis; parameters: species or system Prunus dulcis; procedure, shortened: as §2
Prunus dulcis [12] = assay: as §5; procedure, shortened: as §2
[13] = (§6) Inhibition of almond seed N-Acetyl-beta-D-glucosaminidase at 1 mM after 90 mins by spectrophotometric analysis; parameters: species or system Prunus dulcis; procedure, shortened: as §2
Prunus dulcis [14] = assay: as §6; procedure, shortened: as §2
[15] = (§7) Inhibition of Geobacillus toebii BK1 alpha-galactosidase at 1 mM after 90 mins by spectrophotometric analysis; procedure, shortened: as §2
Geobacillus toebii = assay: as §7; procedure, shortened: as §2
[16] = (§8) Inhibition of yeast alpha-glucosidase at 1 mM after 90 mins by spectrophotometric analysis; parameters: species or system Saccharomyces cerevisiae; procedure, shortened: as §2
Saccharomyces cerevisiae = assay: as §8; procedure, shortened: as §2

Ki [1] | Ki [2] | inhibition (Prunus dulcis [3]) | Ki [4] | inhibition (Prunus dulcis [5]) | Ki [6] | inhibition (Prunus dulcis [7]) | IC50 [8] | Ki [9] | IC50 [10] | Ki [11] | inhibition (Prunus dulcis [12]) | Ki [13] | inhibition (Prunus dulcis [14]) | Ki [15] | inhibition (Geobacillus toebii) | Ki [16] | inhibition (Saccharomyces cerevisiae) | SMILES
26 µM | Not Active | < 50% | Not Active | < 50% | Not Active | < 50% | 180 µM | 71 µM | 1150 µM | Not Active | < 50% | Not Active | < 50% |  |  |  |  | C[C@H]1CC[C@@H](O)[C@@H](C(=O)O)N1
 | Not Active | < 50% | Not Active | < 50% | Not Active | < 50% |  |  |  | Not Active | < 50% | Not Active | < 50% | Not Active | < 50% | Not Active | < 50% | C[C@H]1CC[C@@H](O)[C@@H](CO)N1
